Measurements reported in paper PMC3170876 (Chemmedchem, 2011).
pIC50: −log10 of the molar value.

How the values were obtained:
[1] = target: human cytochrome P450 3A4 (Homo sapiens, UniProt P08684); assay: Inhibition of human cytochrome P450 3A4; assay type: in vitro ADME; conditions: IC50 CYP450 3A4-BQ, substrate BQ; mean of two measurements
How it was run: (§1)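 Human CYP450 isoform inhibition (1A2, 2C9, 2C19, 2D6, 3A4) measured as IC50 or as percent inhibition at 10 μm test compound. For 3A4, two probe substrates were used separately: 7-benzyloxy-trifluoromethylcoumarin (BFC) and […] (BQ). Each value is the mean of two measurements.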

[2] = target: T1, human cytochrome P450 1A2 (Homo sapiens, UniProt P05177); assay: Inhibition of human cytochrome P450 1A2; assay type: in vitro ADME
T1 sequence (P05177 1-516): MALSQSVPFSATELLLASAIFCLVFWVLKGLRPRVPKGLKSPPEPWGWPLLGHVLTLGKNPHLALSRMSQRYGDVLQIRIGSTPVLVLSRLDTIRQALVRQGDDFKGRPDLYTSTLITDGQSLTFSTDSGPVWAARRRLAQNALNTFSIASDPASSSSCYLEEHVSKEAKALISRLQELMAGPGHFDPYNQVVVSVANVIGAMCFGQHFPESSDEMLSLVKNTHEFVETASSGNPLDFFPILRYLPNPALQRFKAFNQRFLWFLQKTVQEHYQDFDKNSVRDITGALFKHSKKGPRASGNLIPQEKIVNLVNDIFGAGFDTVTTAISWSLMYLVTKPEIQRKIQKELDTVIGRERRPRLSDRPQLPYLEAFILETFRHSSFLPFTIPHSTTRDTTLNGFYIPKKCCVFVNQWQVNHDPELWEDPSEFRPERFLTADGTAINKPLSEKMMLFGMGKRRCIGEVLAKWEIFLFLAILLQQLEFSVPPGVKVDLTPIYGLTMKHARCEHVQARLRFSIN
How it was run: as §1

human 11β-HSD1 = human 11β-HSD1 (Homo sapiens, UniProt P28845); assay: 11β-HSD1 inhibition cellular assay; assay type: cell-based; conditions: IC50, human 11β-HSD1, HEK293 cell line transfected with human HSD11B1 gene; mean of three measurements, variance less than 20 %
[3] = Membrane permeability in the Caco-2 cell model; assay type: in vitro ADME; conditions: human
How it was run: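 Caco-2 monolayer permeability. Test compound was applied at 20 μm, and the apparent permeability coefficient (Papp) was determined in the apical-to-basolateral direction.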

[4] = target: human cytochrome P450 2C19 (Homo sapiens, UniProt P33261); assay: Inhibition of human cytochrome P450 2C19; assay type: in vitro ADME
How it was run: as §1

mouse 11β-HSD1 = mouse 11β-HSD1 (Mus musculus, UniProt P50172); assay: Inhibition of mouse 11β-HSD1; assay type: cell-based
17β-HSD1 = target: T2, 17β-HSD1 (Homo sapiens, UniProt P14061); assay: Selectivity: inhibition of 17β-HSD1; conditions: at a concentration of 10 μM (data not shown)
T2 sequence (P14061 1-328): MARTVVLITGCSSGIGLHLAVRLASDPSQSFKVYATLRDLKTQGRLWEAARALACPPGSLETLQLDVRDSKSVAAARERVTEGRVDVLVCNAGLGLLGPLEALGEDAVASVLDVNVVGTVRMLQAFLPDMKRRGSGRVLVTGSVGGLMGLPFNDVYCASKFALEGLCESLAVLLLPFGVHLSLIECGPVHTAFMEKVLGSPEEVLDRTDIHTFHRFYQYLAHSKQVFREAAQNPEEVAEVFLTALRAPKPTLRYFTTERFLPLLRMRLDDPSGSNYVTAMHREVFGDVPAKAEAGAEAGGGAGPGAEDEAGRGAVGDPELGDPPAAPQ

[5] = Metabolic stability in human liver microsomes; assay type: in vitro ADME; conditions: 37 °C, NADPH, 40 min incubation, mean of two experiments
How it was run: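 Parent compound was incubated with human liver microsomes plus NADPH cofactor at 37 °C for 40 min. Loss of parent was followed by HPLC, and half-life and intrinsic clearance were calculated from the depletion. Values are the mean of two experiments.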

human 11β-HSD2 = target: T3, human 11β-HSD2 (Homo sapiens, UniProt P80365); assay: Selectivity: inhibition of human 11β-HSD2; assay type: cell-based; conditions: at a concentration of 10 μM (data not shown)
T3 sequence (P80365 1-405): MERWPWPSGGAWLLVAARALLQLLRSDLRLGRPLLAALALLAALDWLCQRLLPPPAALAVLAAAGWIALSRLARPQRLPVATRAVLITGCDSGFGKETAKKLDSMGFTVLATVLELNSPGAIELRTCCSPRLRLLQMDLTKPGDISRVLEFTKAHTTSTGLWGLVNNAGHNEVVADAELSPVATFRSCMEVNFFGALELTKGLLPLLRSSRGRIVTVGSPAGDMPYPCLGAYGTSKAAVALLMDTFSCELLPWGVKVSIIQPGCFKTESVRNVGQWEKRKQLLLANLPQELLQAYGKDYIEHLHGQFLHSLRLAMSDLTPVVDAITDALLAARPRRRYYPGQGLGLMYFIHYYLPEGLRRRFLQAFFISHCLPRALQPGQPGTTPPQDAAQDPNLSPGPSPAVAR

[6] = target: human cytochrome P450 2D6 (Homo sapiens, UniProt P10635); assay: Inhibition of human cytochrome P450 2D6; assay type: in vitro ADME
How it was run: as §1

[7] = target: human cytochrome P450 2C9 (Homo sapiens, UniProt P11712); assay: Inhibition of human cytochrome P450 2C9; assay type: in vitro ADME
How it was run: as §1

mouse 11β-HSD1, sequence (P50172 whole entry): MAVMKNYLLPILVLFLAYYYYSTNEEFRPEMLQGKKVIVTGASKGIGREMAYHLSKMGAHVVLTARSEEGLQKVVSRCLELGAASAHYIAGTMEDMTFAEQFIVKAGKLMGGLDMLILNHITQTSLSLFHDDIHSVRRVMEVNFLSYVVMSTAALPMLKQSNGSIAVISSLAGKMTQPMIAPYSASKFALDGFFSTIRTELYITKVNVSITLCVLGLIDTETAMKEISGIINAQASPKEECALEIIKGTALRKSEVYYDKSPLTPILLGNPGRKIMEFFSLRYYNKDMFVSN
human cytochrome P450 2C19, sequence (P33261 whole entry): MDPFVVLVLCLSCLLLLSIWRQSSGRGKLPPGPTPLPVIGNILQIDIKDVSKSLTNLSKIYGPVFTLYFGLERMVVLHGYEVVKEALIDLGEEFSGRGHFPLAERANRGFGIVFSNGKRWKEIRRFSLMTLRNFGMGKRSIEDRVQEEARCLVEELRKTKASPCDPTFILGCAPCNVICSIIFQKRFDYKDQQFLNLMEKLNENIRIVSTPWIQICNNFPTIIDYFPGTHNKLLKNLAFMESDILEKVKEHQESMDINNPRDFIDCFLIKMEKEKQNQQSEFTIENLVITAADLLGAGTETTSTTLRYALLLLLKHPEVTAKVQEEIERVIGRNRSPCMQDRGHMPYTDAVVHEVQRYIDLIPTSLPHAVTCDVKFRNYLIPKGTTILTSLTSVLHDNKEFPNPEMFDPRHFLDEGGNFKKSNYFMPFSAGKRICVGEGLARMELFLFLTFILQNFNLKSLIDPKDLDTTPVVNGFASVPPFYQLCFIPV
human cytochrome P450 3A4, sequence (P08684 whole entry, canonical isoform): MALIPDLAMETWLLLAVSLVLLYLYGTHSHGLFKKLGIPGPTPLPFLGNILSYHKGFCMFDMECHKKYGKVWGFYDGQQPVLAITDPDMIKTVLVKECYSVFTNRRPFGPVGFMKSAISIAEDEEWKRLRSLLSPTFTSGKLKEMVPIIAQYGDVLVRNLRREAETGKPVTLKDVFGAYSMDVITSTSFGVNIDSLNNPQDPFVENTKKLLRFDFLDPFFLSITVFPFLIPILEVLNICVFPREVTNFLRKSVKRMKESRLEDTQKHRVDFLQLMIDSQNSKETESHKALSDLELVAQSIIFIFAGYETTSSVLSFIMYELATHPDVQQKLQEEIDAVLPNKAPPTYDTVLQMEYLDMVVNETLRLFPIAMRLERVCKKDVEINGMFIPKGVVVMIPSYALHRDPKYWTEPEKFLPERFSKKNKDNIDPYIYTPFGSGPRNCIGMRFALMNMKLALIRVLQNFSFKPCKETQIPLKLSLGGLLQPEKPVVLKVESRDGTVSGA
human 11β-HSD1, sequence (P28845 whole entry): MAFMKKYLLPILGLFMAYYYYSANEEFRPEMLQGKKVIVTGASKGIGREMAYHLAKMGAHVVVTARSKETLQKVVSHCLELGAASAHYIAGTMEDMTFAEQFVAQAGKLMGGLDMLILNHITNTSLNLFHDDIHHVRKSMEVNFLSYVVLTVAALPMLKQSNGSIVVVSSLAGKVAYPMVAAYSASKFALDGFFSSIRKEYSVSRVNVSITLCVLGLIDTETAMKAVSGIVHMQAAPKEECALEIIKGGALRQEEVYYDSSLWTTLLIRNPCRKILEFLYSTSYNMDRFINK
human cytochrome P450 2C9, sequence (P11712 whole entry): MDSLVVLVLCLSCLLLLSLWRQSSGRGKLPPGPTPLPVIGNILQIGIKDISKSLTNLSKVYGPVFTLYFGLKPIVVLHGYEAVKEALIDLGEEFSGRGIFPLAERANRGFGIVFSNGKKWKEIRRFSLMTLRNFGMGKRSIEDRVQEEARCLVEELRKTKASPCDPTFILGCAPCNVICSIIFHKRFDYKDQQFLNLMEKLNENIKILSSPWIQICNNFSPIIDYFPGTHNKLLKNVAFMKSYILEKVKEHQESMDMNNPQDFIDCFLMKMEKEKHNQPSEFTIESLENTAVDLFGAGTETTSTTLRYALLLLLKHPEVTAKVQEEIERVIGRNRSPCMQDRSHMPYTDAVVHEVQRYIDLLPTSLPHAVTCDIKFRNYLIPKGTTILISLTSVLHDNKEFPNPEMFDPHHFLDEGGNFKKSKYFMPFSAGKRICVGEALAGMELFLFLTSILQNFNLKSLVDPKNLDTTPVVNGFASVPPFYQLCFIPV
human cytochrome P450 2D6, sequence (P10635 whole entry): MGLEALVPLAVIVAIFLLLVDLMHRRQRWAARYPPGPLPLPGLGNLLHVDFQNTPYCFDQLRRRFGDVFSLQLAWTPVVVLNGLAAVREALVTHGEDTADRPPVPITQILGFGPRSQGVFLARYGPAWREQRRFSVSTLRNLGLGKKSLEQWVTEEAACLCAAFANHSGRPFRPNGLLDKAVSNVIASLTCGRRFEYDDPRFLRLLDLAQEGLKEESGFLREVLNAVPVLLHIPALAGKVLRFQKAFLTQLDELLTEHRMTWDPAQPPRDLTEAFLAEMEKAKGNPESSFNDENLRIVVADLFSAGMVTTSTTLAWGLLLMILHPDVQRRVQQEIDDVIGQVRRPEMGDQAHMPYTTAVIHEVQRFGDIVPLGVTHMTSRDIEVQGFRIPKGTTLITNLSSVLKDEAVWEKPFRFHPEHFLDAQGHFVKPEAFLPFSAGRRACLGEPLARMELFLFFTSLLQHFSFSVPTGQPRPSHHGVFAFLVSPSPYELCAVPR

| SMILES | melting point | pIC50 (human 11β-HSD1) | pIC50 (mouse 11β-HSD1) | other results |
| --- | --- | --- | --- | --- |
| O=C(C[S+]([O-])Cc1cccs1)C12CC3CC(CC(C3)C1)C2 (stereo not shown) [Compound 14, 1-(Adamantan-1-yl)-2-(thiophen-2-ylmethanesulfinyl)ethanone] | 95 to 98 °C | > 7.30 | 7.70 | pIC50 [1]: 4.92; pIC50 [2]: 4.48; Papp A→B at 20 μM [3]: 22 ×10⁻⁶ cm/s; pIC50 [4]: 4.52 |
| Cn1cnnc1SCC(=O)C12CC3CC(CC(C3)C1)C2 [Compound 28, 1-(Adamantan-1-yl)-2-(4-methyl-4H-[1,2,4]triazol-3-ylsulfanyl)-ethanone] |  |  |  | pIC50 [1]: 4.21; inhibition against 17β-HSD1 (17β-HSD1): inactive; pIC50 [2]: 4.68; pIC50 [4]: 5.44; CLint [5]: 8.7 µL/min/mg; inhibition against human 11β-HSD2 (human 11β-HSD2): inactive |
| O=C(COCc1ccsc1)C12CC3CC(CC(C3)C1)C2 [Compound 7, 1-(Adamantan-1-yl)-2-(thiophen-3-ylmethoxy)ethanone] | 58 to 60 °C | 6.55 |  |  |
| O=C(C[S+]([O-])Cc1ccco1)C12CC3CC(CC(C3)C1)C2 (stereo not shown) [Compound 15, 1-(Adamantan-1-yl)-2-(furan-2-ylmethanesulfinyl)ethanone] | 75 to 79 °C | 7.39 | 7.42 |  |
| O=C(COCc1cccs1)C12CC3CC(CC(C3)C1)C2 [Compound 6, 1-(Adamantan-1-yl)-2-(thiophen-2-ylmethoxy)ethanone] | 57 to 58 °C | 6.39 |  |  |
| CSc1nnc(SCC(=O)C23CC4CC(CC(C4)C2)C3)s1 [Compound 46, 1-(Adamantan-1-yl)-2-{[5-(methylsulfanyl)-1,3,4-thiadiazol-2-yl]sulfanyl}ethanone] | 133.5 to 135 °C | 6.51 |  |  |
| Cc1nnc(S(=O)(=O)CC(=O)C23CC4CC(CC(C4)C2)C3)s1 [Compound 37, 1-(Adamantan-1-yl)-2-(5-methyl-[1,3,4]thiadiazole-2-sulfonyl)ethanone] | 111 to 113 °C |  |  | pIC50 [1]: 4.52; pIC50 [2]: < 4.00; pIC50 [4]: 4.77; pIC50 [6]: < 4.00; pIC50 [7]: 4.96 |
| O=C(CSCc1nccs1)C12CC3CC(CC(C3)C1)C2 [Compound 12, 1-(Adamantan-1-yl)-2-[(1,3-thiazol-2-ylmethyl)sulfanyl]ethanone] | 55 to 58 °C | 6.61 |  |  |
| Cn1c(SCC(=O)C23CC4CC(CC(C4)C2)C3)nnc1-c1cccs1 [Compound 44, 1-(Adamantan-1-yl)-2-{[4-methyl-5-(thiophen-2-yl)-4H-1,2,4-triazol-3-yl]sulfanyl}ethanone] | 156 to 157 °C | 5.23 |  |  |
| Cn1cnnc1[S+]([O-])CC(=O)C12CC3CC(CC(C3)C1)C2 (stereo not shown) [Compound 32, 1-(Adamantan-1-yl)-2-(4-methyl-4H-[1,2,4]triazole-3-sulfinyl)ethanone] | 124.5 to 127 °C | 7.57 | 5.51 |  |
| O=C(CSc1nnc(C2CC2)n1C1CC1)C12CC3CC(CC(C3)C1)C2 [Compound 43, 1-(Adamantan-1-yl)-2-[(4,5-dicyclopropyl-4H-1,2,4-triazol-3-yl)sulfanyl]ethanone] | 117 to 119 °C | 5.73 |  |  |
| Cn1ccnc1[S+]([O-])CC(=O)C12CC3CC(CC(C3)C1)C2 (stereo not shown) [Compound 31, 1-(Adamantan-1-yl)-2-(1-methyl-1H-imidazole-2-sulfinyl)ethanone] | 86 to 89 °C | 7.32 | 6.92 | inhibition against 17β-HSD1 (17β-HSD1): inactive; Papp A→B at 20 μM [3]: 44 ×10⁻⁶ cm/s; inhibition against human 11β-HSD2 (human 11β-HSD2): inactive |
| Nc1nnc(S(=O)(=O)CC(=O)C23CC4CC(CC(C4)C2)C3)s1 [Compound 49, 1-(Adamantan-1-yl)-2-(5-amino-1,3,4-thiadiazole-2-sulfonyl)ethanone] | 202 to 204 °C | 5.75 |  |  |

Further compounds by rising pIC50 (human 11β-HSD1), results first:

| melting point | pIC50 (human 11β-HSD1) | pIC50 (mouse 11β-HSD1) | SMILES | other results |
| --- | --- | --- | --- | --- |
| 69 to 72 °C | 7.00 |  | O=C(CSc1cccs1)C12CC3CC(CC(C3)C1)C2 [Compound 26, 1-(Adamantan-1-yl)-2-(thiophen-2-ylsulfanyl)-ethanone] |  |
| 65 to 69 °C | 7.03 |  | Cn1ccnc1SCC(=O)C12CC3CC(CC(C3)C1)C2 [Compound 27, 1-(Adamantan-1-yl)-2-(1-methyl-1H-imidazol-2-ylsulfanyl)-ethanone] |  |
| 124 to 125 °C | 7.21 |  | Cn1ccnc1S(=O)(=O)CC(=O)C12CC3CC(CC(C3)C1)C2 [Compound 35, 1-(Adamantan-1-yl)-2-(1-methyl-1H-imidazole-2-sulfonyl)ethanone] |  |
| 89 to 91 °C | 7.39 | 7.74 | O=C(COCc1nccs1)C12CC3CC(CC(C3)C1)C2 [Compound 8, 1-(Adamantan-1-yl)-2-(1,3-thiazol-2-ylmethoxy)ethanone] |  |
|  | 7.44 | 6.61 | Cc1nnc(SCC(=O)C23CC4CC(CC(C4)C2)C3)n1C [Compound 38, 1-(Adamantan-1-yl)-2-[(4,5-dimethyl-1,2,4-triazol-3-yl)sulfanyl]ethanone] | inhibition against 17β-HSD1 (17β-HSD1): inactive; inhibition against human 11β-HSD2 (human 11β-HSD2): inactive |
| 127 to 129 °C | 7.59 | 7.36 | Cc1nnc([S+]([O-])CC(=O)C23CC4CC(CC(C4)C2)C3)s1 (stereo not shown) [Compound 33, 1-(Adamantan-1-yl)-2-(5-methyl-[1,3,4]thiadiazole-2-sulfinyl)ethanone] |  |
